A word on the Ki: it is the equilibrium dissociation constant of an inhibitor or competing ligand from its target. A high value points to lower affinity. In general, EC50 refers to the concentration that produces a half-maximal response. As usually defined, the Emax is the maximal effect, on the per cent scale that the assay sets. Broadly, the IC50 is the concentration needed to halve the response being measured.

The source made the active and inactive calls. No cut-off for these calls is given here.

For assay [1], the target named is T1, Mu-type opioid receptor (Homo sapiens, UniProt P35372). Briefly: Displacement of [3H]DAMGO from human mu opioid receptor expressed in CHO membrane. The format is cell membranes. In a few lines: (§1)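 CHO membranes (0.5 mg protein/sample) incubated 60 min at 25 °C with [3H]DAMGO (µ) or [3H]U69,593 (κ) and 12 compound concentrations in 1 mL 50 mM Tris-HCl, pH 7.5. Nonspecific binding with 10 µM naloxone. Mean ± SEM of three experiments in triplicate.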
T1 sequence (P35372 whole entry): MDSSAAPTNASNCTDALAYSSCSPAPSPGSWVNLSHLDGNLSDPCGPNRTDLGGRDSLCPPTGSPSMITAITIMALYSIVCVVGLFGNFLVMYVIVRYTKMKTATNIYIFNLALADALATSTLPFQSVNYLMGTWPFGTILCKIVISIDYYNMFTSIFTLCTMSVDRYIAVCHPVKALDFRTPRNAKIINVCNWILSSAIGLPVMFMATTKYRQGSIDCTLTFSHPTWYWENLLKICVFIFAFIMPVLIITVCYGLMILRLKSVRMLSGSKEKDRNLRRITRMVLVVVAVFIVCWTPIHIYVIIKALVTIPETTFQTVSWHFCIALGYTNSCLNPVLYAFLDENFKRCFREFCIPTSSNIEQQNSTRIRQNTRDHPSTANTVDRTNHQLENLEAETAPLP

Assay [2] has as its target T2, Delta-type opioid receptor (Homo sapiens, UniProt P41143). Nature of the assay: Displacement of [3H]naltrindole from human delta opioid receptor expressed in CHO membrane. Format: cell membranes. In a few lines:
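CHO membranes (0.5 mg protein/sample) incubated at 25 °C with δ-specific radioligand and 12 compound concentrations in 1 mL 50 mM Tris-HCl, pH 7.5; nonspecific binding with 10 µM naloxone. Three experiments in triplicate.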
A general note: Displacement assays read how much labelled ligand stays bound in the presence of the test substance.

In assay [3] the target is T3, Kappa-type opioid receptor (Homo sapiens, UniProt P41145). Nature of the assay: Displacement of [3H]U-69593 from human kappa opioid receptor expressed in CHO membrane. Format: cell membranes. The method, boiled down: as §1
T3 sequence (P41145 whole entry): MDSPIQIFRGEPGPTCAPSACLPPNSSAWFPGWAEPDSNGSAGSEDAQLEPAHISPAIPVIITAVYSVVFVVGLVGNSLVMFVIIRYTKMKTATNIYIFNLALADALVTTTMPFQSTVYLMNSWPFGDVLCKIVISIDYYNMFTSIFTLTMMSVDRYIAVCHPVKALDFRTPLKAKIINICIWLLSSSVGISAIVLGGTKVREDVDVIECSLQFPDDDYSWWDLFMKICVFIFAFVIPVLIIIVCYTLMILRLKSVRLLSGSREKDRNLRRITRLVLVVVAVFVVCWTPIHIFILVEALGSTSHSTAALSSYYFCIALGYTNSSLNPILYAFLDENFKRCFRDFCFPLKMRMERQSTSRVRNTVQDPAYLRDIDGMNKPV
For assay [4], the target named is Opioid receptors; mu & kappa (Homo sapiens) (UniProt P41145+P35372). Briefly: Selectivity for human kappa opioid receptor over human mu opioid receptor. Format: protein assay.
Sequence of Opioid receptors; mu & kappa (Homo sapiens) (P35372 whole entry, looked up): as the sequence (P35372 whole entry) above
Sequence of Opioid receptors; mu & kappa (Homo sapiens) (P41145 whole entry, looked up): as the sequence (P41145 whole entry) above
Assay [5] has as its target Opioid receptors; delta & kappa (Homo sapiens) (UniProt P41145+P41143). Briefly: Selectivity for human kappa opioid receptor over human delta opioid receptor. Format: protein assay.
In assay [6] the target is T1, Mu-type opioid receptor. Nature of the assay: Agonist activity at human mu opioid receptor expressed in CHO membrane assessed as stimulation of [35S]GTPgammaS binding. The format is functional, cell membranes. The method, boiled down:
(§2)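 Membranes from CHO cells stably expressing human κ (15 µg protein/tube) or µ (7.5 µg/tube) receptor; 12 agonist concentrations, 60 min at 30 °C in Tris-HCl/MgCl2/NaCl/EGTA buffer pH 7.4 with 3 µM GDP and [35S]GTPγS (0.8 nM). Nonspecific binding with 10 µM unlabeled GTPγS; filtration, scintillation counting. Stimulation as % over basal; at least three experiments in triplicate.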

Assay [7] addresses T1, Mu-type opioid receptor. Nature of the assay: Antagonist activity at human mu opioid receptor expressed in CHO membrane assessed as inhibition of DAMGO-induced [35S]GTP-gamma-S binding. Format: functional, cell membranes. In a few lines: (§3)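 Antagonism measured in CHO membranes expressing κ receptor with 100 nM U50,488, or µ receptor with 200 nM DAMGO, plus test compound and 0.8 nM [35S]GTPγS, 3 µM GDP. Filtration and scintillation readout; IC50 and Imax from three experiments in triplicate.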
For orientation: GTPγS resists hydrolysis and so accumulates on activated G proteins.

The target in assay [8] is T3, Kappa-type opioid receptor. Briefly: Agonist activity at human kappa opioid receptor expressed in CHO membrane assessed as stimulation of [35S]GTP-gamma-S binding. Format: functional, cell membranes. In a few lines:
as §2

In assay [9] the target is T3, Kappa-type opioid receptor. Briefly: Antagonist activity at human kappa opioid receptor expressed in CHO membrane assessed as inhibition of U50488-induced [35S]GTP-gamma-S binding. The format is functional, cell membranes. The method, boiled down: as §3
For assay [10], the target named is T2, Delta-type opioid receptor. Nature of the assay: Agonist activity at human delta opioid receptor expressed in CHO membrane assessed as stimulation of [35S]GTP-gamma-S binding. Format: functional, cell membranes.
For assay [11], the target named is T2, Delta-type opioid receptor. Nature of the assay: Antagonist activity at human delta opioid receptor expressed in CHO membrane assessed as inhibition of SNC80-induced [35S]GTPgammaS binding. The format is functional, cell membranes.

T2 sequence (P41143 whole entry): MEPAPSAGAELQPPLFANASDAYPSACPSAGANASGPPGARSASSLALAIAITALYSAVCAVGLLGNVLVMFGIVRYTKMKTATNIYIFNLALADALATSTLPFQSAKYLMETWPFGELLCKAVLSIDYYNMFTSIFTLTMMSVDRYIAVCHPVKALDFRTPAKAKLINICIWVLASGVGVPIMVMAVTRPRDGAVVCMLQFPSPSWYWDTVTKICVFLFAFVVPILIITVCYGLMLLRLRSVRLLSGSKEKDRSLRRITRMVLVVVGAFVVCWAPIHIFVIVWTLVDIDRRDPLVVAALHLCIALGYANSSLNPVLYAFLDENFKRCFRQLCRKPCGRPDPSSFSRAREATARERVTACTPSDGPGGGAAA
Sequence of Opioid receptors; delta & kappa (Homo sapiens) (P41143 whole entry, looked up): as the sequence (P41143 whole entry) above
Sequence of Opioid receptors; delta & kappa (Homo sapiens) (P41145 whole entry, looked up): as the sequence (P41145 whole entry) above

For the molecule `CN1CC[C@]23Cc4nc(N)sc4C[C@H]2[C@H]1Cc1ccc(O)cc13`, the Ki was found to be 0.49 nM in assay [1], 4.2 nM in [2] and 2.2 nM in assay [3]. Besides, the Ratio Ki in assay [4] was determined as 0.2; in assay [5], 2. Besides, the EC50 was 140 nM in assay [6], 21 nM in [8] and 8.4 nM in assay [10]. Moreover, the Emax in [6] came to 42%; in [8], 44%; in assay [10] it was 67%. Besides, the Imax in assay [7] amounted to 45%. In addition, the outcome in assay [9] and in assay [11] was inactive.
With `Oc1ccc2c(c1)[C@]13CCN(CC4CC4)[C@H](C2)[C@@H]1Cc1c([nH]c2ccccc12)C3`, the figures for the inhibition constant Ki in assay [1], in [2] and in assay [3] were 1.1 nM, 0.19 nM and 0.64 nM, respectively. Also, the Ratio Ki is 2 in [4] and 0.3 in [5]. The EC50 in assay [6] is 92 nM; in assay [8], 61 nM; in [10], 0.16 nM. The Emax was 47% in assay [6], 67% in assay [8] and 22% in assay [10]. For the same molecule, the IC50 in assay [7] was 12 nM; in [9], 17 nM; in assay [11], 1.2 nM. Further, the Imax in assay [7] stood at 84%; in [9], 49%; in assay [11] it was 73%.
In the case of `COc1ccc2c(c1)[C@]13CCN(C)[C@H](C2)[C@@H]1Cc1c([nH]c2ccccc12)C3`, the Ki in assay [1] is 340 nM; in assay [2], 35 nM; in [3], 390 nM. Also, the Ratio Ki is 0.9 in assay [4] and 0.1 in [5].
Consider `Nc1nc2c(s1)C[C@H]1[C@H]3Cc4ccc(O)cc4[C@@]1(CCN3CC1CCC1)C2`, for which the Ki in assay [1] was determined as 0.37 nM; in [2], 1.1 nM; in [3] it was 0.14 nM. Moreover, the Ratio Ki in assay [4] turned out to be 3; in [5] it was 8. The EC50 in assay [6] was 2.6 nM; in [8], 2.6 nM; in assay [10] it was 2.5 nM. For the same molecule, the figures for the Emax in [6], in [8] and in assay [10] were 33%, 40% and 51%, respectively. Moreover, the values for the IC50 in assay [7] and in assay [9] were 26 nM and 93 nM, respectively. Also, the results for the Imax in [7] and in assay [9] were 68% and 44%, respectively. In addition, the outcome in assay [11] was inactive.
Turning to `Nc1nc2c(s1)C[C@H]1[C@H]3Cc4ccc(O)cc4[C@@]1(CCN3CC1CC1)C2`, the Ki in assay [2] is 0.23 nM; in assay [3], 0.07 nM. Also, the EC50 in assay [8] was found to be 0.34 nM; in [10] it was 0.17 nM. Moreover, the Emax in [8] stood at 37%; in assay [10], 49%. Besides, the result in [9] and in assay [11] was inactive.
Consider `CN1CC[C@]23Cc4[nH]c5ccccc5c4C[C@H]2[C@H]1Cc1ccc(O)cc13`, for which the Ki turned out to be 22 nM in [1], 0.35 nM in assay [2] and 14 nM in assay [3]. For the same molecule, the Ratio Ki in [4] turned out to be 1.6; in [5] it was 0.03. Moreover, the EC50 in assay [10] was determined as 0.47 nM. The Emax in assay [10] amounted to 23%. Also, in assay [11], the concentration for half-maximal inhibition (IC50) is 1.5 nM. Besides, the Imax in assay [11] was 45%.
In the case of `COc1ccc2c(c1)[C@]13CCN(CC4CCC4)[C@H](C2)[C@@H]1Cc1c([nH]c2ccccc12)C3`, the inhibitory constant (Ki) in [1] was determined as 330 nM; in assay [2], 8.7 nM; in assay [3], 89 nM. In addition, the Ratio Ki is 4 in assay [4] and 0.1 in assay [5]. The EC50 in assay [10] came out at 23 nM. Moreover, in [10], the maximum response (Emax) was 54%. The result in assay [11] was inactive.
As for `COc1ccc2c(c1)[C@]13CCN(CC4CC4)[C@H](C2)[C@@H]1Cc1c([nH]c2ccccc12)C3`, the inhibition constant Ki in assay [1] was found to be 5.9 nM; in assay [2], 1.5 nM; in assay [3], 1.4 nM. In addition, the Ratio Ki in [4] stood at 4; in assay [5], 1. The EC50 in [6] came out at 1.7 nM; in assay [8], 24 nM; in assay [10], 1.5 nM. Further, the Emax in assay [6] was determined as 72%; in assay [8] it was 68%; in [10], 56%. For the same molecule, in assay [7], the IC50 came to 440 nM. Also, the Imax in [7] is 43%. Also, the outcome in [9] and in [11] was inactive.
`Oc1ccc2c(c1)[C@]13CCN(CC4CCC4)[C@H](C2)[C@@H]1Cc1c([nH]c2ccccc12)C3`: the results for the Ki in [1], in assay [2] and in assay [3] were 3.9 nM, 0.17 nM and 1 nM, respectively. In addition, the values for the Ratio Ki in [4] and in assay [5] were 4 and 0.2, respectively. Also, the figures for the EC50 in assay [6], in [8] and in assay [10] were 110 nM, 190 nM and 0.8 nM, respectively. Besides, the Emax came out at 68% in assay [6], 87% in assay [8] and 37% in assay [10]. Further, the Imax in assay [7] was determined as 23%; in assay [11] it was 55%. In addition, in assay [9], the outcome was inactive. In assay [11], the IC50 stood at 0.6 nM.

Source of the values: ChEMBL document CHEMBL1143667, “Synthesis and pharmacological evaluation of 6,7-indolo/thiazolo-morphinans--further SAR of levorphanol” (J Med Chem, 2007).
